Calls of active or inactive are those of the source. The calls are words filed in the database; no cut-off is given here.
What was measured:
[1] = molecular target: Tumor necrosis factor (Mus musculus) (UniProt P06804); assay: Tested for inhibition of Tumor necrosis factor, alpha in LPS-stimulated mice at a dose of 10 mg/kg; Not statistically significant.; conditions: at 10 mg/kg
[2] = molecular target: T1, Tumor necrosis factor (Homo sapiens, UniProt P01375); assay: Tested for inhibition of Tumor necrosis factor, alpha in human whole blood; type: functional, tissue-based
Summary of the method: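 Freshly drawn heparinized human whole blood mixed with compound serially diluted in human type AB serum, held 30 min at 37 °C, then stimulated ex vivo with E. coli LPS 0111:B4 (50 ng/mL final). Incubation 5 h at 37 °C. Plasma TNF-α quantified by ELISA, DELFIA or electrochemiluminescence against an on-plate standard curve. Duplicate 11-point curves fitted to a 4-parameter logistic. EC50 is the geometric mean over at least three donors.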

[3] = Tested for plasma level after 90 min of 10 mg/kg dose administered in mice; type: ADME, organism-based; parameters: dose 10 mg/kg; conditions: mouse, read-out: Activity
Summary of the method: (§1)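 Plasma compound concentration (ng/mL) measured 90 min after oral dosing in LPS-stimulated mice at 10 or 30 mg/kg.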

[4] = molecular target: T1, Tumor necrosis factor; assay: Tested for inhibition of Tumor necrosis factor, alpha in THP cells; type: functional, cell-based
Summary of the method: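 THP-1 cells preincubated with or without compound 30 min at 37 °C, 5% CO2, then stimulated with LPS (1 μg/mL final) for a further 18–24 h. Human TNF-α in supernatant measured by ELISA.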

[5] = molecular target: Mitogen-activated protein kinase 14 (Mus musculus) (UniProt P47811)
[6] = molecular target: Mitogen-activated protein kinase 14 (Mus musculus, UniProt P47811); assay: Kd value and murine Mitogen-activated protein kinase p38 alpha complex was calculated
[7] = Tested for plasma level after 90 min of 30 mg/kg dose administered in mice; type: ADME, organism-based; parameters: dose 30 mg/kg; conditions: mouse, read-out: Activity
Summary of the method: as §1

[8] = molecular target: Tumor necrosis factor (Mus musculus) (UniProt P06804); assay: Tested for inhibition of Tumor necrosis factor, alpha in LPS-stimulated mice at a dose of 30 mg/kg
[9] = test system: Mus musculus; assay: Tested for plasma level after 90 min of 10 mg/kg dose administered in mice; Not detected.; type: ADME, organism-based; parameters: dose 10 mg/kg; conditions: in vivo, 1.5 h
Summary of the method: as §1

[10] = molecular target: Tumor necrosis factor (Mus musculus) (UniProt P06804); assay: Tested for inhibition of Tumor necrosis factor, alpha in LPS-stimulated mice at a dose of 10 mg/kg; conditions: at 10 mg/kg
[11] = Partition coefficient (logP); type: physicochemical; conditions: octanol/water

Chain of Mitogen-activated protein kinase 14 (Mus musculus) (P47811 whole entry): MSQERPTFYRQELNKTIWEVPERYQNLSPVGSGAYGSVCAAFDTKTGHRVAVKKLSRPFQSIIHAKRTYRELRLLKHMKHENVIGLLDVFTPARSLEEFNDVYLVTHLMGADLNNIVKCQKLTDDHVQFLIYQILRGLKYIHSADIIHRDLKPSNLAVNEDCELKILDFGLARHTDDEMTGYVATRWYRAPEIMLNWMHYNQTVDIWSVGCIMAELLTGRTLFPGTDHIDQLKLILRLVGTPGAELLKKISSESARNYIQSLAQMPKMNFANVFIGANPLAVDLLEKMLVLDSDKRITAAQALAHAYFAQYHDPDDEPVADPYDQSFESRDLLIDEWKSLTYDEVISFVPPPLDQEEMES
Chain of Mitogen-activated protein kinase 14 (P47811 whole entry): as above
T1 sequence (P01375 whole entry): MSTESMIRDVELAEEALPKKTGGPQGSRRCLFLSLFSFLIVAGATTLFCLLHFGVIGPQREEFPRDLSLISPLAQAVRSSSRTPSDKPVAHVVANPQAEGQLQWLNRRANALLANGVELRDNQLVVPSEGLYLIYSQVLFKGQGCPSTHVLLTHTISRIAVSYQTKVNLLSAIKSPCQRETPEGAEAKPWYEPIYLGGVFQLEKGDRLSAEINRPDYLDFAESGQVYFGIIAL
Chain of Tumor necrosis factor (Mus musculus) (P06804 whole entry, looked up): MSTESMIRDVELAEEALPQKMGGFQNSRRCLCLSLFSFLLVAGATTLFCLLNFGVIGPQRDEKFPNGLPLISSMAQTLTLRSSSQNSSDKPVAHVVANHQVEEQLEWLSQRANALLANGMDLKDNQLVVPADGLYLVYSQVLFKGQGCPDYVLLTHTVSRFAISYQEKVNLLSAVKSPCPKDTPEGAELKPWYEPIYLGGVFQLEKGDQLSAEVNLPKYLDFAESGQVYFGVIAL

SMILES	inhibition [1]	EC50 [2] [nM]	concentration at 1.5 h [3] [µg/mL]	EC50 [4] [nM]	Tm [5] [°C]	Kd [6] [nM]	concentration at 1.5 h [7] [µg/mL]	inhibition [8] [%]	Activity [9]	inhibition [10] [%]	logP [11]
CC(C)(C)c1cc(NC(=O)Nc2ccc(OCCN3CCOCC3)c3ccccc23)n(-c2cccc(N)c2)n1	inactive	1600	1.4	11	60.9	0.23					
Cc1ccc(-n2nc(C(C)(C)C)cc2NC(=O)Nc2ccc(OCCN3CC[S+]([O-])CC3)c3ccccc23)cc1		1300		50	60.2	0.4	62.8	84			
CC(C)(C)c1cc(NC(=O)Nc2ccc(OCCN3CCOCC3)c3ccccc23)n(-c2ccc(N)cc2)n1	inactive	440		9	61.4	0.16			Not Active		
Cn1nc(C(C)(C)C)cc1NC(=O)Nc1ccc(OCCN2CCOCC2)c2ccccc12					54.5	26					
CC(C)(C)c1cc(NC(=O)Nc2ccc(OCCN3CCOCC3)c3ccccc23)n(-c2ccccc2)n1		3400	5.4	9	61	0.23	38	81		57	
CC(=O)Nc1cccc(-n2nc(C(C)(C)C)cc2NC(=O)Nc2ccc(OCCN3CCOCC3)c3ccccc23)c1					55.9	9.9					
Cc1ccc(-n2nc(C(C)(C)C)cc2NC(=O)Nc2ccc(OCCN3CCCCC3)c3ccccc23)cc1					55.4	14					
Cc1ccc(-n2nc(C(C)(C)C)cc2NC(=O)Nc2ccc(OCCn3ccnc3)c3ccccc23)cc1		1100		36	62.4	0.074	7	81			
CC(C)(C)c1cc(NC(=O)Nc2ccc(OCCN3CCOCC3)c3ccccc23)n(Cc2ccccc2)n1					53.4	64					
Cc1ccc(-n2nc(C(C)(C)C)cc2NC(=O)Nc2ccc(OCCN3CCOCC3)c3ccccc23)cn1		530	13	19	61.3	0.18	54	87		86	3.6
Cc1ccc(-n2nc(C(C)(C)C)cc2NC(=O)Nc2ccc(OCCc3ccncc3)c3ccccc23)cc1		820		20	62.4	0.1	30	88			
CC(=O)Nc1ccc(-n2nc(C(C)(C)C)cc2NC(=O)Nc2ccc(OCCN3CCOCC3)c3ccccc23)cc1					53.4	64					
Cc1ccc(-n2nc(C(C)(C)C)cc2NC(=O)Nc2ccc(OCCN3CCSCC3)c3ccccc23)cc1					56.6	5.9					
Cc1ccc(-n2nc(C(C)(C)C)cc2NC(=O)Nc2ccc(OCCN3CCOCC3)c3ccccc23)cc1 [DORAMAPIMOD]		780	30	18	63.5		75	84		63	4.6
Cc1ccc(-n2nc(C(C)(C)C)cc2NC(=O)Nc2ccc(OCCN3C[C@H](C)O[C@@H](C)C3)c3ccccc23)cc1	inactive	770	4.2	16	62.1	0.096	25	50			
CC(C)(C)c1cc(NC(=O)Nc2ccc(OCCN3CCOCC3)c3ccccc23)n(C2CCCCC2)n1					54.8	23					
Cc1ccc(-n2nc(C(C)(C)C)cc2NC(=O)Nc2ccc(OCCN3CCNCC3)c3ccccc23)cc1					55.6	12					
Cc1ccc(-n2nc(C(C)(C)C)cc2NC(=O)Nc2ccc(OCCN3C[C@@H](C)O[C@@H](C)C3)c3ccccc23)cc1					58.4	1.5					
O=C(Nc1ccc(OCCN2CCOCC2)c2ccccc12)Nc1ccnn1-c1ccccc1					49.1	2400					
CCOc1ccc(NC(=O)Nc2cc(C(C)(C)C)nn2-c2ccc(C)cc2)c2ccccc12					55.5	11					
Cc1ccc(-n2nc(C(C)(C)C)cc2NC(=O)Nc2ccc(OCCc3cccnc3)c3ccccc23)cc1					59.8	0.52					
Cc1ccc(-n2nc(C(C)(C)CO)cc2NC(=O)Nc2ccc(OCCN3CCOCC3)c3ccccc23)cc1					53	56					
COc1ccc(CCOc2ccc(NC(=O)Nc3cc(C(C)(C)C)nn3-c3ccc(C)cc3)c3ccccc23)cc1OC					57.3	3.5					
CC1(c2cc(NC(=O)Nc3ccc(OCCN4CCOCC4)c4ccccc34)n(-c3ccccc3)n2)CCCCC1					58.1	1.9					
CC(C)c1cc(NC(=O)Nc2ccc(OCCN3CCOCC3)c3ccccc23)n(-c2ccccc2)n1					56.6	3.4					
COc1ccc(-n2nc(C(C)(C)C)cc2NC(=O)Nc2ccc(OCCN3CCOCC3)c3ccccc23)cn1		> 10000		42	59.1	0.87	80	40			
